How the values were obtained:
[1] = target: GABA-A receptor; alpha-3/beta-3/gamma-2 (Homo sapiens) (UniProt P18507+P28472+P34903); experiment: Modulation of recombinant GABA alpha3beta3gamma2 receptor (unknown origin) expressed in Xenopus laevis oocytes assessed as change in GABA-induced EC(3 to 6) current at 1 uM by two-electrode voltage clamp assay; type: cell-based
Outline: (§1)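 Xenopus laevis oocytes expressing α1, α2, α3 or α5 β3γ2 GABAARs were recorded by two-electrode voltage clamp. Modulation of the GABA EC3-6 current (taken as 100%) was tested at 100 nM, 1 μM and 10 μM in the same cells. Values are mean ± SEM, n = 3–4.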

[2] = Cmax in femoral artery/vein cannulated Sprague-Dawley rat at 10 mg/kg, ip administered […] as single dose by LC-MS/MS analysis; type: ADME, organism-based; parameters: dose 10 mg/kg, route intraperitoneal; settings: in vivo
Outline: (§2)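 Male Sprague-Dawley rats (n = 3 per time point) were dosed 1 mg/kg i.v. or 10 mg/kg i.p. Plasma concentrations were measured at set time points. Clearance, Vdss and T½ came from the i.v. arm, and AUC, Cmax and Tmax from the i.p. arm.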

[3] = Drug uptake in Sprague-Dawley rat brain at 10 mg/kg, ip measured after 4 hrs; type: ADME, organism-based; settings: read-out: Drug uptake
Outline: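 Rats were given 10 mg/kg i.p. (n = 3), and total plasma and brain concentrations were measured at 4 h. Unbound concentrations were calculated as Fu × total concentration, and Kp,uu = Cu,brain/Cu,plasma.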

[4] = target: GABA-A receptor; alpha-5/beta-3/gamma-2 (Homo sapiens) (UniProt P18507+P28472+P31644); experiment: Modulation of recombinant GABA alpha5beta3gamma2 receptor (unknown origin) expressed in Xenopus laevis oocytes assessed as change in GABA-induced EC(3 to 6) current at 10 uM by two-electrode voltage clamp assay; type: cell-based; outline: as §1
[5] = tested on: Plasma; experiment: Unbound plasma concentration in Sprague-Dawley rat at 10 mg/kg, ip measured after 4 hrs; type: ADME, organism-based; settings: in vivo
Outline: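 Male Sprague-Dawley rats (n = 3) received 10 mg/kg i.p., and total plasma concentration was measured at 4 h. Fraction unbound in plasma was determined in vitro by equilibrium dialysis with rat plasma protein. Unbound concentration was calculated as fraction unbound × total concentration.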

[6] = Half life in femoral artery/vein cannulated Sprague-Dawley rat at 1 mg/kg, iv administered […] as single dose by LC-MS/MS analysis; type: ADME, organism-based; settings: in vivo; outline: as §2
[7] = tested on: Plasma; experiment: Fraction unbound in rat plasma by equilibrium dialysis method; type: ADME, cell-free
Outline: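 Fraction unbound was determined in vitro by equilibrium dialysis with rat plasma protein and rat brain.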

[8] = target: T1, GABA-A receptor; alpha-1/beta-3/gamma-2 (Homo sapiens, UniProt P14867+P18507+P28472); experiment: Modulation of recombinant human GABA alpha1beta3gamma2 receptor expressed in HEK293 cells assessed as change in GABA-induced current at -80 mV holding potential preincubated for 3 mins followed by co-administration of GABA by electrophysiology method; type: cell-based
T1 sequence (P14867 whole entry): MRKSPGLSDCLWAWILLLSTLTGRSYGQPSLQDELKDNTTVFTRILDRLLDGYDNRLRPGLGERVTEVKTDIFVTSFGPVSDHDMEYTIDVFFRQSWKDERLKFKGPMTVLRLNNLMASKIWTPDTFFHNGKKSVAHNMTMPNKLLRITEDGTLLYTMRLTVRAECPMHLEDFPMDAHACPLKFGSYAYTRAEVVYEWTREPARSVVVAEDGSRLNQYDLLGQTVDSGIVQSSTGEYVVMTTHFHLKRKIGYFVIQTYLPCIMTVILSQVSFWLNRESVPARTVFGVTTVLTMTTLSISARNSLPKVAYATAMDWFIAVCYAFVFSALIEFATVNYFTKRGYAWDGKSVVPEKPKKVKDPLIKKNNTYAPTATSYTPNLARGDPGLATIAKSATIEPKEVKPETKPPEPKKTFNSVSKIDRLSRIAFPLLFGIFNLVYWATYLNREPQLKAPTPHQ
T1 sequence (P18507 whole entry): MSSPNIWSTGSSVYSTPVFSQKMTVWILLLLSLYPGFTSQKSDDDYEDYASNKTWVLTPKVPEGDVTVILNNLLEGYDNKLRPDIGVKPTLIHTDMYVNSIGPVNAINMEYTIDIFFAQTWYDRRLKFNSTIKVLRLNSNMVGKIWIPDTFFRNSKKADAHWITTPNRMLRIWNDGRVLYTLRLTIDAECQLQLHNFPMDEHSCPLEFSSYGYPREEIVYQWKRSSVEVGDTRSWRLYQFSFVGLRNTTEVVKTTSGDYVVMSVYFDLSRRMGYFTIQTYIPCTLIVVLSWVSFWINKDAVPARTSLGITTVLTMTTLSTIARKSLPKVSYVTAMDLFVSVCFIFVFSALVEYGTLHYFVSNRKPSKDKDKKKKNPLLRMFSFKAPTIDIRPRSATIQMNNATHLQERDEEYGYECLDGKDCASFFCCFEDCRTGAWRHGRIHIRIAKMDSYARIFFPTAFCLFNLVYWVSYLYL
T1 sequence (P28472 whole entry): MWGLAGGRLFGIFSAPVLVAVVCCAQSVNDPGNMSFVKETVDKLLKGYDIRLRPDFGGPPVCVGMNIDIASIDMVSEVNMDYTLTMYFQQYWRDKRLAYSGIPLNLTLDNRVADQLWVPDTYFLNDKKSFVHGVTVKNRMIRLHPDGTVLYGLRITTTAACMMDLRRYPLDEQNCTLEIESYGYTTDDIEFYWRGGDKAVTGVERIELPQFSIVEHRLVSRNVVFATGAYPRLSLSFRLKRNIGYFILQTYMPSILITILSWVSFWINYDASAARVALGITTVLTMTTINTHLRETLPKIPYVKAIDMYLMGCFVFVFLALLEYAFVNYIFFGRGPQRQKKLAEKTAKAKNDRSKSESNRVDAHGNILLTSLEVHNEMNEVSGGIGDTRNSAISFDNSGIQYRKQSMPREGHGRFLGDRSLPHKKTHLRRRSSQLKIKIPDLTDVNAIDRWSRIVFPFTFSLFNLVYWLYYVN

[9] = target: T2, GABA-A receptor; alpha-2/beta-3/gamma-2 (Homo sapiens) (UniProt P18507+P28472+P47869); experiment: Modulation of recombinant GABA alpha2beta3gamma2 receptor (unknown origin) expressed in Xenopus laevis oocytes assessed as change in GABA-induced EC(3 to 6) current by two-electrode voltage clamp assay; type: cell-based; outline: as §1
[10] = tested on: Liver; experiment: Metabolic stability in mouse liver microsomes assessed as compound remaining at 4 uM measured after 30 mins in presence of NADPH by LC-MS/MS analysis; type: ADME, microsome; settings: 0.5 h
Outline: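 Human, mouse or rat liver microsomes were incubated with compound at 4 μM final for 30 min at 37 °C (n = 1). Percent of parent remaining was quantified by LC-MS/MS.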

[11] = target: T2, GABA-A receptor; alpha-2/beta-3/gamma-2 (Homo sapiens); experiment: Modulation of recombinant GABA alpha2beta3gamma2 receptor (unknown origin) expressed in Xenopus laevis oocytes assessed as change in GABA-induced EC(3 to 6) current at 100 nM by two-electrode voltage clamp assay; type: cell-based; outline: as §1
[12] = target: GABA-A receptor; alpha-1/beta-3/gamma-2 (Homo sapiens) (UniProt P14867+P18507+P28472); experiment: Modulation of recombinant GABA alpha1beta3gamma2 receptor (unknown origin) expressed in Xenopus laevis oocytes assessed as change in GABA-induced EC(3 to 6) current at 1 uM by two-electrode voltage clamp assay; type: cell-based; outline: as §1

C#Cc1ccc2c(c1)C(c1ccccn1)=NCc1c(-c3cnco3)ncn1-2
Activity [1]: 188%
Cmax [2]: 3090 nM
concentration at 4 h [3]: 2050 nM
Activity [4]: 246%
Cp(f) [5]: 552 nM
half-life [6]: 1.4 h
Fu [7]: 25.9%
EC50 [8]: 489 nM
Activity [9]: Dose-dependent effect
Stability [10]: 90%
Activity [11]: 100%
Activity [12]: 155%

Source: ChEMBL document CHEMBL4041524, “Synthesis and Characterization of a Novel γ-Aminobutyric Acid Type A (GABAA) Receptor Ligand That Combines Outstanding Metabolic Stability, Pharmacokinetics, and Anxiolytic Efficacy” (J Med Chem, 2016)
